In ChEMBL document CHEMBL3232844, “Synthesis and structure activity relationships of schweinfurthin indoles” (2014):

How the values were obtained:
Type in all cases: functional
[1] = tested on: MCF7; test: Cytotoxicity against human MCF7 cells
How it was run: (§1)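 Tested in a 60-cell-line human tumor panel screen; the read-out is growth inhibition, reported as GI50 for each cell line.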

[2] = tested on: RXF 393; test: Cytotoxicity against human RXF393 cells; how it was run: as §1
[3] = tested on: NCI-H23; test: Cytotoxicity against human NCI-H23 cells; how it was run: as §1
[4] = Cytotoxicity against human UO31 cells
How it was run: (§2)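 Cell line run as part of the 60-cell-line screening panel; growth inhibition was reported as a GI50 for each line.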

[5] = tested on: LOX IMVI; test: Cytotoxicity against human LOXIMVI cells; how it was run: as §1
[6] = tested on: K562; test: Cytotoxicity against human K562 cells; how it was run: as §1
[7] = tested on: SK-MEL-2; test: Cytotoxicity against human SK-MEL-2 cells; how it was run: as §1
[8] = tested on: CAKI-1; test: Cytotoxicity against human Caki1 cells; how it was run: as §1
[9] = tested on: A549; test: Cytotoxicity against human A549 cells; how it was run: as §1
[10] = Cytotoxicity against human EKVX cells; how it was run: as §1
[11] = tested on: NCI-H322M; test: Cytotoxicity against human NCI-H322M cells; how it was run: as §1
[12] = Cytotoxicity against human OVCAR5 cells; how it was run: as §1
[13] = tested on: SNB-75; test: Cytotoxicity against human SNB75 cells; how it was run: as §2
[14] = Cytotoxicity against human OVCAR3 cells; how it was run: as §1
[15] = Cytotoxicity against human UACC257 cells; how it was run: as §2
[16] = Cytotoxicity against human HCT15 cells; how it was run: as §1
[17] = tested on: MDA-MB-231; test: Cytotoxicity against human MDA-MB-231 cells; how it was run: as §1
[18] = tested on: KM12; test: Cytotoxicity against human KM12 cells; how it was run: as §1
[19] = tested on: SNB-19; test: Cytotoxicity against human SNB19 cells; how it was run: as §1
[20] = tested on: BT-549; test: Cytotoxicity against human BT549 cells; how it was run: as §1
[21] = tested on: HOP-62; test: Cytotoxicity against human HOP62 cells; how it was run: as §1
[22] = tested on: A498; test: Cytotoxicity against human A498 cells; how it was run: as §1
[23] = read-out: pLC50 (the source's name) (converted)

## COc1cc(/C=C/c2cc(O)c3c(c2)C[C@@H]2C(C)(C)[C@H](O)CC[C@@]2(C)O3)cc2[nH]cc(CC=C(C)C)c12
[1]
  GI50: 0.537 µM
  LC50: 55 µM
[1]; read-out: pTGI (converted)
  TGI: 12.3 µM
[2]
  GI50: 0.01 µM
  LC50: 8.51 µM
[2]; read-out: pTGI (converted)
  TGI: 0.0339 µM
[3]
  GI50: 1.55 µM
[3]; [23]
  CC50: 66.1 µM
[3]; read-out: pTGI (converted)
  TGI: 26.9 µM
[4]; UO-31
  GI50: 0.129 µM
  LC50: 69.2 µM
[4]; UO-31, read-out: pTGI (converted)
  TGI: 21.4 µM
[5]
  GI50: 0.282 µM
[5]; [23]
  CC50: 30.9 µM
[5]; read-out: pTGI (converted)
  TGI: 6.61 µM
[6]
  GI50: 0.138 µM
[6]; [23]
  CC50: > 100 µM
[6]; read-out: pTGI (converted)
  TGI: 9.77 µM
[7]
  GI50: 0.105 µM
[7]; [23]
  CC50: 50.1 µM
[7]; read-out: pTGI (converted)
  TGI: 5.25 µM
[8]
  GI50: 0.245 µM
  LC50: 79.4 µM
[8]; read-out: pTGI (converted)
  TGI: 17 µM
[9]
  GI50: 2.4 µM
[9]; [23]
  CC50: 67.6 µM
[9]; read-out: pTGI (converted)
  TGI: 38.9 µM
[10]
  GI50: 3.89 µM
[10]; [23]
  CC50: 81.3 µM
[10]; read-out: pTGI (converted)
  TGI: 39.8 µM
[11]
  GI50: 18.2 µM
[11]; [23]
  CC50: 77.6 µM
[11]; read-out: pTGI (converted)
  TGI: 49 µM
[12]; OVCAR-5
  GI50: 5.37 µM
[12]; OVCAR-5, read-out: pLC50 (the source's name) (converted)
  CC50: 60.3 µM
[12]; OVCAR-5, read-out: pTGI (converted)
  TGI: 30.2 µM
[13]
  GI50: 0.01 µM
[13]; [23]
  CC50: 64.6 µM
[13]; read-out: pTGI (converted)
  TGI: 10.5 µM
[14]; OVCAR-3
  GI50: 8.71 µM
[14]; OVCAR-3, read-out: pLC50 (the source's name) (converted)
  CC50: 63.1 µM
[14]; OVCAR-3, read-out: pTGI (converted)
  TGI: 36.3 µM
[15]; UACC-257
  GI50: 14.5 µM
[15]; UACC-257, read-out: pLC50 (the source's name) (converted)
  CC50: 77.6 µM
[15]; UACC-257, read-out: pTGI (converted)
  TGI: 49 µM
[16]; HCT-15
  GI50: 0.209 µM
[16]; HCT-15, read-out: pLC50 (the source's name) (converted)
  CC50: 36.3 µM
[16]; HCT-15, read-out: pTGI (converted)
  TGI: 4.9 µM
[17]
  GI50: 0.891 µM
  LC50: 45.7 µM
[17]; read-out: pTGI (converted)
  TGI: 9.77 µM
[18]
  GI50: 2.95 µM
[18]; [23]
  CC50: 33.1 µM
[18]; read-out: pTGI (converted)
  TGI: 10.2 µM
[19]
  GI50: 0.575 µM
[19]; [23]
  CC50: 64.6 µM
[19]; read-out: pTGI (converted)
  TGI: 35.5 µM
[20]
  GI50: 0.479 µM
[20]; [23]
  CC50: 67.6 µM
[20]; read-out: pTGI (converted)
  TGI: 41.7 µM
[21]
  GI50: 0.0501 µM
[21]; [23]
  CC50: 40.7 µM
[21]; read-out: pTGI (converted)
  TGI: 1.7 µM
[22]
  GI50: 0.0661 µM
[22]; [23]
  CC50: 44.7 µM
[22]; read-out: pTGI (converted)
  TGI: 2.69 µM
